# Key:
# [1] = tested on: Mus musculus; test: Neurotoxicity in ddY mouse assessed as reduction in locomotor activity at 10 to 100 mg/kg, po after 1 hr; assay type: toxicity, organism-based; parameters: dose 10-100 mg/kg, route oral; conditions: in vivo
# [2] = tested on: Rattus norvegicus; test: Neurotoxicity in Wistar rat assessed as memory impairment at 3 to 30 mg/kg, po after 1 hr by passive avoidance test; assay type: toxicity, organism-based; parameters: dose 3-30 mg/kg, route oral; conditions: in vivo
# [3] = Ratio of drug level in brain to blood in rat at 10 mg/kg, po; assay type: ADME, organism-based; parameters: dose 10 mg/kg, route oral
# Summary of the method: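 Rats dosed orally at 10 mg/kg (HCl salt); brain and blood drug concentrations measured and expressed as brain/blood ratio.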
# [4] = tested on: Mus musculus; test: Neurotoxicity in ddY mouse assessed as elongation of hexobarbital-induced sleep at 300 mg/kg, po after 1 hr relative to diazepam; assay type: toxicity, organism-based; parameters: dose 300 mg/kg, route oral; conditions: in vivo
# [5] = tested on: Mus musculus; test: Neurotoxicity in ddY mouse assessed as motor impairment at 10 to 100 mg/kg, po after 1 hr by horizontal rotarod test; assay type: toxicity, organism-based; parameters: dose 10-100 mg/kg, route oral; conditions: in vivo
# [6] = Displacement of [3H]batrachotoxin from rat brain sodium channel site 2; assay type: tissue-based
# [7] = Solubility of the compound at pH 7.4 by HPLC analysis; assay type: physicochemical; conditions: buffer
# Summary of the method: (§1)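 Compound (1 mg) shaken in 0.4 mL buffered solution at pH 7.4 or pH 2.5, then centrifuged; dissolved compound in the supernatant quantified by HPLC.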
# [8] = target: Translocator protein (Homo sapiens, UniProt P30536); test: Displacement of [3H]PK11195 from TSPO in human U-87 MG cells after 1 hr by liquid scintillation counting analysis; assay type: cell-based
# Sequence of Translocator protein (Homo sapiens, UniProt P30536) (P30536 whole entry): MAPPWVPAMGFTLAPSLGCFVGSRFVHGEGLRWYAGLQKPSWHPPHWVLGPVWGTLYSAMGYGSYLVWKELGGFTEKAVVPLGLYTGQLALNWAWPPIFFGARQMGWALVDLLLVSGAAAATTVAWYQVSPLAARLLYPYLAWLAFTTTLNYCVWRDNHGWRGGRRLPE
# [9] = target: Amine oxidase [flavin-containing] A (Homo sapiens, UniProt P21397); test: Inhibition of human MAO-A at 10 uM
# Sequence of Amine oxidase [flavin-containing] A (P21397 whole entry): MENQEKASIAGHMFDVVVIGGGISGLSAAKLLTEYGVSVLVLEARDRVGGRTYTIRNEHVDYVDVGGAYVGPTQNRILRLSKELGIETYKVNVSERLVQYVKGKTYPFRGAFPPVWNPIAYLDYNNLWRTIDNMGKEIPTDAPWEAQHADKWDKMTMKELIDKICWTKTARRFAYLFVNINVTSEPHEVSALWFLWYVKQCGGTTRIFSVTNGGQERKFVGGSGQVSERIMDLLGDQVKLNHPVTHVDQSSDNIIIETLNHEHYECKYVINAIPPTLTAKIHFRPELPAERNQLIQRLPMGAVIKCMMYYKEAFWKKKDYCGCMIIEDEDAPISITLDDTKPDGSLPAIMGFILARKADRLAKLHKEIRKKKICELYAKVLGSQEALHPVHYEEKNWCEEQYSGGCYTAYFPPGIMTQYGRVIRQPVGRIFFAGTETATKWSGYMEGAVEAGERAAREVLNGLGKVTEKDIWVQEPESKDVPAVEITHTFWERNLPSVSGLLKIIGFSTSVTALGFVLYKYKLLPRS
# [10] = Metabolic stability in human liver S9 fraction assessed as compound remaining at 1 uM after 30 mins; assay type: ADME, subcellular; conditions: read-out: Stability
# [11] = target: Translocator protein (Rattus norvegicus, UniProt P16257); test: Displacement of [3H]PK11195 from Sprague-Dawley rat kidney TSPO after 1 hr by liquid scintillation counting analysis
# Sequence of Translocator protein (Rattus norvegicus, UniProt P16257) (P16257 whole entry, looked up): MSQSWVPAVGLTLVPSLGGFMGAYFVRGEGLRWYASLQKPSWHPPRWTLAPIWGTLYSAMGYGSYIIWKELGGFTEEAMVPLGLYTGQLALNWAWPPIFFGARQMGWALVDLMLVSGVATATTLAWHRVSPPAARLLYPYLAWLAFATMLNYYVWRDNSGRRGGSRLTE
# [12] = Metabolic stability in rat liver S9 fraction assessed as compound remaining at 1 uM after 30 mins in presence of NADPH; assay type: ADME, subcellular; conditions: read-out: Stability
# [13] = Solubility of the compound at pH 2.5 by HPLC analysis; assay type: physicochemical; conditions: buffer; summary of the method: as §1
Structure (SMILES),Activity [1],Activity [2],Kp [3],Activity [4],Activity [5],IC50 [6] [nM],solubility [7] [µg/mL],Ki [8] [nM],inhibition (INH) [9],"remaining at 0.5 h, 1 µM [10] [%]",Ki [11] [nM],"remaining at 0.5 h, 1 µM [12] [%]",solubility [13] [µg/mL]
CN(C(=O)Cn1c(=O)oc2ccc(-c3cccnc3)cc21)c1ccc(C(F)(F)F)cc1.Cl,Non-toxic,Non-toxic,1.2,Non-toxic,Non-toxic,–,–,–,–,–,–,–,–
CN(C(=O)Cn1c(=O)oc2ccc(-c3cccnc3)cc21)c1ccc(C(F)(F)F)cc1,–,–,–,–,–,> 10000,1,8,Not Active,84,8.6,38,420
